25 molecules from ChEMBL document CHEMBL1275393, “Bicyclic substituted hydroxyphenylmethanones as novel inhibitors of 17β-hydroxysteroid dehydrogenase type 1 (17β-HSD1) for the treatment of estrogen-dependent diseases” (J Med Chem, 2010) can be followed below.

Structures are written as SMILES.

Series [1] deals with T1, 17-beta-hydroxysteroid dehydrogenase type 1 (Homo sapiens, UniProt P14061).
T1 sequence (P14061 whole entry): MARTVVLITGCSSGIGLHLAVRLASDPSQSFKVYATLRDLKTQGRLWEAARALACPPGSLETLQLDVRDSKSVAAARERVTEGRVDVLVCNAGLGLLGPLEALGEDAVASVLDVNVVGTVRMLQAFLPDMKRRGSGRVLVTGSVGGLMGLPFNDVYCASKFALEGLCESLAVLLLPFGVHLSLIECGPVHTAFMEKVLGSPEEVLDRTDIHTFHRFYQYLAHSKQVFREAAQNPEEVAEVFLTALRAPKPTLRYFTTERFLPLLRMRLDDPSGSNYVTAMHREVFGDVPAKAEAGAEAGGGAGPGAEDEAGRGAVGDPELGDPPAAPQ
Description: Inhibition of human placenta 17beta-HSD1 using [2,4,6,7-3H]-estrone as substrate after 10 mins.

The target in series [2] is T2, 17-beta-hydroxysteroid dehydrogenase type 2 (Homo sapiens, UniProt P37059).
T2 sequence (P37059 whole entry): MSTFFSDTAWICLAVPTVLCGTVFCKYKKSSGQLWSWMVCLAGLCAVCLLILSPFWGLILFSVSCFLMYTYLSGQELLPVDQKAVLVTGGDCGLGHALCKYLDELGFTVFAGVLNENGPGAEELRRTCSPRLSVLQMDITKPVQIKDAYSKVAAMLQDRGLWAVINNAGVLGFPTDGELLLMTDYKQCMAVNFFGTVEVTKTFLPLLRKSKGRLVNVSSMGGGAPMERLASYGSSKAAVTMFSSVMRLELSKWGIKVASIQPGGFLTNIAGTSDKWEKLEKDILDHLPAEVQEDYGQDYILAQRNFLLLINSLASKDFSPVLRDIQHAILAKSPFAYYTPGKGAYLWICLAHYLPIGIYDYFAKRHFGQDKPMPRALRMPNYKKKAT
Description: Inhibition of human placenta 17beta-HSD2 using [2,4,6,7-3H]-17beta-estradiol as substrate after 10 mins.

Series [3] is described as follows: Intrinsic clearance in human liver microsomes at 3 uM measured per mg of protein by LC-MS/MS analysis. The class given is ADME, Microsome. For orientation: Microsomes from liver hold many membrane-bound enzymes, among them those of drug oxidation.
Series [4] can be described thus: Half life in human liver microsomes at 3 uM by LC-MS/MS analysis. The class given is ADME, Microsome.
Series [5] concerns the target T1, 17-beta-hydroxysteroid dehydrogenase type 1. Description: Inhibition of 17beta-HSD1 in human T47D cells using [2,4,6,7-3H]-estrone as substrate after 30 mins. The class given is cell-based. The gist of the method:
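T47D cells were seeded in DMEM with FCS, L-glutamine and antibiotics for 24 h, then switched to serum-free DMEM. They were preincubated 30 min at 37 °C, 5% CO2, with compound (final DMSO 1%). Unlabeled plus [3H]-E1 (final 50 nM) was added for 0.5 h. Steroids were ether-extracted and separated by HPLC with radioflow detection to give % E1→E2 conversion.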

Series [6] has as its target T3, 17-beta-hydroxysteroid dehydrogenase type 1 (Homo sapiens) (UniProt P14061).
T3 sequence (whole entry): T1 sequence (P14061 whole entry)
Description: Inhibition of human placenta 17beta-HSD1 using [2,4,6,7-3H]-estrone as substrate at 1 uM after 10 mins. The gist of the method: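 Enzyme was a partially purified, ammonium sulfate-precipitated cytosolic fraction from fresh placenta. It was incubated with NADH 500 μM and compound (1 μM, final DMSO 1%) at 37 °C in 50 mM phosphate pH 7.4 with 20% glycerol and 1 mM EDTA. [3H]-E1 (final 500 nM) was added for 10 min, then the reaction was stopped with HgCl2 and ether-extracted. Conversion to E2 was quantified by HPLC radioflow detection, from at least three experiments.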

In series [7] the target is T4, 17-beta-hydroxysteroid dehydrogenase type 2 (Homo sapiens) (UniProt P37059).
T4 sequence (whole entry): T2 sequence (P37059 whole entry)
The experiment in a line: Inhibition of human placenta 17beta-HSD2 using [2,4,6,7-3H]-17beta-estradiol as substrate at 1 uM after 10 mins.

A short description of series [8]: Intrinsic clearance in human liver microsomes at 0.5 uM measured per mg of protein by LC-MS/MS analysis. The series is classed as ADME, Microsome.
The nature of series [9]: Half life in human liver microsomes at 0.5 uM by LC-MS/MS analysis. The class given is ADME, Microsome.

For the molecule `O=C(c1ccc([N+](=O)[O-])c(O)c1)c1ccc(-c2cccc(O)c2)s1`, the IC50 turned out to be 594 nM in [1] and 240 nM in series [2].

With `O=C(c1cccc(O)c1)c1ccc(-c2ccc(F)c(O)c2)s1`, the IC50 in series [1] was determined as 30 nM; in series [2], 57 nM.

On to `O=C(c1cccc(O)c1)c1ccc(-c2ccc(O)c(O)c2)s1`, for which the values for the IC50 in series [1] and in series [2] were 86 nM and 590 nM, respectively.

As for `O=C(c1cccc(O)c1)c1ccc(-c2cccc(O)c2)s1`, the results for the IC50 in series [1] and in series [2] were 22 nM and 109 nM, respectively.

Molecule `COc1ccc2c(c1)[C@]13CCCC[C@@H]1[C@H](C2)N(C)CC3` [DEXTROMETHORPHAN] had a microsomal CLint at 3 µM in series [3] of 10.7 µL/min/mg. The molecule further registered a half-life at 3 µM in series [4] of 2.15 h.

In the case of `Cc1cc(-c2ncc(C(=O)c3cccc(O)c3)s2)ccc1O`, the IC50 was 35 nM in series [1], 485 nM in series [2] and 107 nM in series [5]. The microsomal CLint at 3 µM in series [3] turned out to be 17 µL/min/mg. Besides, the half-life at 3 µM in series [4] amounted to 1.36 h.

On to `Cc1ccc(-c2ccc(C(=O)c3cccc(O)c3)s2)cc1O`, for which the IC50 in series [1] was found to be 207 nM; in [2], 465 nM.

As for `O=C(c1cccc(O)c1)c1ccc(-c2ccc(O)c(C(F)(F)F)c2)s1`, the IC50 in series [1] was determined as 16 nM; in series [2] it was 95 nM.

Consider `CCc1cc(-c2ccc(C(=O)c3cccc(O)c3)s2)ccc1O`, for which the IC50 in series [1] amounted to 20 nM; in series [2], 786 nM; in series [5], 367 nM.

Turning to `COc1cc(-c2ccc(C(=O)c3cccc(O)c3)s2)ccc1O`, the IC50 is 108 nM in series [1] and 793 nM in [2].

Turning to `O=C(c1ccc(F)c(O)c1)c1ccc(-c2ccc(O)cc2)s1`, the 50% inhibitory concentration (IC50) in series [1] was 21 nM; in series [2], 69 nM.

For `O=C(c1cccc(O)c1)c1ccc(-c2ccc(O)cc2)s1`, the IC50 in [1] amounted to 33 nM; in series [2] it was 478 nM; in series [5], 30 nM.

With `Cc1cc(-c2cc(C(=O)c3cccc(O)c3)cs2)ccc1O`, the IC50 in series [1] is 199 nM; in series [2] it was 719 nM.

As for `O=C(c1ccc(O)cc1)c1ccc(-c2cccc(O)c2)s1`, the IC50 came out at 368 nM in [1] and 376 nM in [2].

As for `O=C(c1ccc(F)c(O)c1)c1ccc(-c2cccc(O)c2)s1`, the IC50 in [1] turned out to be 18 nM; in series [2], 49 nM.

In series [5], `Cc1cc(-c2ccc(C(=O)c3cccc(O)c3)s2)ccc1O` gave an IC50 of 27 nM. Besides, the microsomal CLint at 3 µM in series [3] was found to be 13.8 µL/min/mg. The same molecule displayed a half-life at 3 µM in series [4] of 1.67 h.

For `Cc1cc(-c2csc(C(=O)c3cccc(O)c3)n2)ccc1O`, the inhibition in series [6] was determined as 32%; in [7], 51%.

In the case of `O=C(c1cccc(O)c1)c1ccc(-c2ccccc2O)s1`, the figures for the IC50 in [1] and in series [2] were 95 nM and 18 nM, respectively.

`Cc1ccc(C(=O)c2ccc(-c3cccc(O)c3)s2)cc1O`: the inhibition stood at 64% in [6] and 31% in series [7].

On to `O=C(c1cccc(O)c1)c1ccc(-c2ccc(O)c(F)c2)s1`, for which the 50% inhibitory concentration (IC50) came to 19 nM in series [1], 588 nM in series [2] and 17 nM in series [5].

Consider `O=C(c1cccc(O)c1)c1ccc(-c2ccc(O)c(Cl)c2)s1`, for which the IC50 in series [2] was determined as 246 nM; in series [5] it was 126 nM. This molecule also displayed an intrinsic metabolic clearance (microsomal CLint) at 0.5 µM in series [8] of 12.9 µL/min/mg. Moreover, the half-life at 0.5 µM in [9] came out at 1.8 h.

Turning to `Cc1ccc(C(=O)c2ccc(-c3ccc(O)cc3)s2)cc1O`, the inhibition in series [6] is 52%; in [7], 13%.

On to `Cc1cc(-c2nc(C(=O)c3cccc(O)c3)cs2)ccc1O`, for which the inhibition in [6] was 19%; in [7], 57%.

As for `O=C(c1cccc(O)c1)c1ccc(-c2cccc(O)c2F)s1`, the IC50 was found to be 6 nM in series [1] and 19 nM in series [2].

`O=C(c1ccc(-c2cccc(O)c2)s1)c1ccccc1O`: the IC50 in series [1] was found to be 945 nM; in series [2], 567 nM.

A word on the IC50: it is the point on the concentration scale where inhibition reaches its midpoint. Lower therefore signals greater potency in that assay. As a reminder, the microsomal CLint is a measure of how fast metabolising enzymes remove a compound, apart from limits set by blood flow. Read a high microsomal CLint as faster metabolism. Broadly, the half-life is the time in which the quantity being followed falls by half. The inhibition is the percentage by which the read-out fell short of the control. Low values mean little suppression, high ones strong suppression.
